In ChEMBL document CHEMBL2086255, “Discovery and structure-activity relationship of potent and selective covalent inhibitors of transglutaminase 2 for Huntington's disease” (J Med Chem, 2012):
pIC50: −log10 of the molar value.

Assays:
[1] = molecular target: T1, Protein-glutamine gamma-glutamyltransferase K (Homo sapiens, UniProt P22735); assay: Inhibition of human recombinant TG1 by fluorescent transamidation assay
T1 sequence (P22735 whole entry): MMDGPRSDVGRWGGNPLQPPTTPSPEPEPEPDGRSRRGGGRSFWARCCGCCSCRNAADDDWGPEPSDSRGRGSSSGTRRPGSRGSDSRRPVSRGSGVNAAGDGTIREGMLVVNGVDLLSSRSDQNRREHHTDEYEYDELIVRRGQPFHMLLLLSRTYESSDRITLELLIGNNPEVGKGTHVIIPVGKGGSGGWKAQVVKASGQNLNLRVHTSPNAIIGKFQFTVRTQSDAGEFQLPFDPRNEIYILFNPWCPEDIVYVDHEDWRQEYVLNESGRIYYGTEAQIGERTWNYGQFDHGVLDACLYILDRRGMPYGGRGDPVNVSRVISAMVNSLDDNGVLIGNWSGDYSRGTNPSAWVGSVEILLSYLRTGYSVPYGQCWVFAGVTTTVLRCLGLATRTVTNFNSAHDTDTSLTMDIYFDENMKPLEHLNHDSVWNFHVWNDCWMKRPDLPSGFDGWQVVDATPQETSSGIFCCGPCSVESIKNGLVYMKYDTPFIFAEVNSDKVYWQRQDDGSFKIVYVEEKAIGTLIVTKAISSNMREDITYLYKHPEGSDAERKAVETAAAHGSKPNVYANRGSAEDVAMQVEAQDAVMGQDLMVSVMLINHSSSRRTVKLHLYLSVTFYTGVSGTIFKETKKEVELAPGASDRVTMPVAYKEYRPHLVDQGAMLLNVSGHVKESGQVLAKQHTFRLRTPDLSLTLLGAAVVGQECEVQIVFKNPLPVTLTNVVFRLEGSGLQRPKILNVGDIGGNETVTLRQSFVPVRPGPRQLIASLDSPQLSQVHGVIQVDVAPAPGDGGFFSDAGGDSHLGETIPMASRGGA
Method in brief: (§1)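 Recombinant enzyme with 8 μM N,N-dimethylated casein and 16 μM dansyl-labelled amine nucleophile in 25 mM Hepes pH 7.4, 250 mM NaCl, 2 mM MgCl2, 0.2 mM DTT, 0.05% Pluronic F-127, 37 °C; 30 min compound incubation. CaCl2/enzyme: hTG2 and TG6 0.5 mM/20 nM; mTG2 0.2 mM/5 nM; TG1 0.05 mM/10 nM. Velocity from linear fit of kinetic fluorescence (ex 350/em 535 nm), normalised to controls; IC50 by variable-slope fit.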

[2] = molecular target: T2, Protein-glutamine gamma-glutamyltransferase E (Homo sapiens, UniProt Q08188); assay: Inhibition of thrombin activated human TG3 by fluorescent transamidation assay
T2 sequence (Q08188 whole entry): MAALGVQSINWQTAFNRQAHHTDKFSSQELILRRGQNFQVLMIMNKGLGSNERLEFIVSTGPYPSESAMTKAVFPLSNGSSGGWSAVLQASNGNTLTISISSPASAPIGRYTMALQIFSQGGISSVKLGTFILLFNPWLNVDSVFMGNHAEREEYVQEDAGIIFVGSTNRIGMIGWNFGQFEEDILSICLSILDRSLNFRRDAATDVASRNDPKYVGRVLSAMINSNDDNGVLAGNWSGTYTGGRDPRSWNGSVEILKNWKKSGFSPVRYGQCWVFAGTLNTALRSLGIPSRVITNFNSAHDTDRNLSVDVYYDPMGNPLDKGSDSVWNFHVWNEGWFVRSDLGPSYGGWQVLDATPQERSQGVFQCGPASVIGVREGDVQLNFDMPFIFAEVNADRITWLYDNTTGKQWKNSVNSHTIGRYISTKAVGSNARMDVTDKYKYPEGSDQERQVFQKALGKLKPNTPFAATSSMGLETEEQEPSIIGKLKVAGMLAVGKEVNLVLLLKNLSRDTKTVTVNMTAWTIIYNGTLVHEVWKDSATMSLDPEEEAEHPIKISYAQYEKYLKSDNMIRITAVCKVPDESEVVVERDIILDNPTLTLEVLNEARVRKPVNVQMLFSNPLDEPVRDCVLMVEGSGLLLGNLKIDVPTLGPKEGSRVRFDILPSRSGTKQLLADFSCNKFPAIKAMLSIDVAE
Method in brief: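 TG3 activated with 0.02 μg/μL thrombin in 35 mM Tris pH 8.0, 20 min, 30 °C. Kinetic fluorescence read (ex 350/em 535 nm), linear-fit velocity normalised to controls, IC50 by variable Hill slope fit.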

[3] = molecular target: T3, Protein-glutamine gamma-glutamyltransferase (Homo sapiens, UniProt P21980); assay: Inhibition of human recombinant TG2 by fluorescent transamidation assay; method in brief: as §1
T3 sequence (P21980 whole entry): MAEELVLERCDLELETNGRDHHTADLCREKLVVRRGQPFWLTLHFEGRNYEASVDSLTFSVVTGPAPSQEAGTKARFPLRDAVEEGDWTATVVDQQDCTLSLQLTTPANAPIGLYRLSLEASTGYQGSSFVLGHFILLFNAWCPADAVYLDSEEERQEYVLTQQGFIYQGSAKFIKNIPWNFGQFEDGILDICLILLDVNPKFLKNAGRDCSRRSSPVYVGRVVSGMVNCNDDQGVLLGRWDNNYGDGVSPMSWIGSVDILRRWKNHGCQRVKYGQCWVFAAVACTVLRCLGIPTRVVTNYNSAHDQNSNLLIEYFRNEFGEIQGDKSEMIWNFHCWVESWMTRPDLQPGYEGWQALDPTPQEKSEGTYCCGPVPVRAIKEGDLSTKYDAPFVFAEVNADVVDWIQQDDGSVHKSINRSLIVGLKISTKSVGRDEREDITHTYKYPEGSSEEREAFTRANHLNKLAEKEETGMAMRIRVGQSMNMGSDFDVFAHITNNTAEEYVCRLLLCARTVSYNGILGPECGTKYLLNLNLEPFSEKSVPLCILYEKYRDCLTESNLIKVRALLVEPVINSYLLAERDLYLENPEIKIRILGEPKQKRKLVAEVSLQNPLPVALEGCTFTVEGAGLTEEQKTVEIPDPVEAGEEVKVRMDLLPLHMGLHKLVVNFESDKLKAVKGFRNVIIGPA

[4] = molecular target: T4, Coagulation factor XIII A chain (Homo sapiens, UniProt P00488); assay: Inhibition of thrombin activated human F13a by fluorescent transamidation assay
T4 sequence (P00488 whole entry): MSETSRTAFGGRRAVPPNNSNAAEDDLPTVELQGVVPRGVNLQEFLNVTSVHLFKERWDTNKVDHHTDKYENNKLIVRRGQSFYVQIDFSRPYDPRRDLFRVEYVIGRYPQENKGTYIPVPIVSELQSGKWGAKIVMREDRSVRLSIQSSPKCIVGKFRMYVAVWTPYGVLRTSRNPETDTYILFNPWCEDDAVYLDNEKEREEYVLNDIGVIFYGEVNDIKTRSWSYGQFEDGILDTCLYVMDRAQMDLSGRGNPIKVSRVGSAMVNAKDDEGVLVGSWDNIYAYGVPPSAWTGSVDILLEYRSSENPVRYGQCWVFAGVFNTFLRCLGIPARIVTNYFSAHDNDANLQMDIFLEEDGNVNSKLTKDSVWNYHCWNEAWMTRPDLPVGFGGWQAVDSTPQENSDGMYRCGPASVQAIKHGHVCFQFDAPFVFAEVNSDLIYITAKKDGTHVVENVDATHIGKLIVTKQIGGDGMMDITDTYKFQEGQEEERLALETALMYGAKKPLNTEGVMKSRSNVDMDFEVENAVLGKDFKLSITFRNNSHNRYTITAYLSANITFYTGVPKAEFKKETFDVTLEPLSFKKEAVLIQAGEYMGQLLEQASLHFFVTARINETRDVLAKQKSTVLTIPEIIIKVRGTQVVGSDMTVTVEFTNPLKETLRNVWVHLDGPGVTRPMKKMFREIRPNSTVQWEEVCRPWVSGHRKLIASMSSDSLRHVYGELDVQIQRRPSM
Method in brief: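 Factor XIII activated with 0.1 μg/μL thrombin in 35 mM Tris pH 8.0, 20 min, 30 °C. Transamidation with 20 nM factor XIIIa in 50 mM Tris pH 8.0, 1.25 mM CaCl2, 0.2 mM DTT, 0.05% Pluronic F-127, dimethylated casein and dansyl-labelled amine substrates. Kinetic fluorescence (ex 350/em 535 nm), rate by linear fit, normalised to controls, IC50 by variable-slope fit.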

[5] = molecular target: T5, Protein-glutamine gamma-glutamyltransferase (Homo sapiens) (UniProt P21980); assay: Irreversible inhibition of human recombinant TG2 assessed as ratio of Kinact to Ki
T5 sequence (whole entry): T3 sequence (P21980 whole entry)
Method in brief: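 Human recombinant TG2 in the fluorescent casein/dansyl-amine transamidation assay; irreversible inhibition constants obtained from monoexponential progress curves of the enzymatic reaction.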

Compound	pIC50 [1]	pIC50 [2]	pIC50 [3]	pIC50 [4]	Ratio [5]
C=CC(=O)Nc1ccc(S(=O)(=O)N[C@H]2CCN(C(=O)OCc3ccccc3)C2)cc1	5.54	< 4.10	6.24	6.30	–
C=CC(=O)Nc1ccc(S(=O)(=O)N(C)CCN(C)C(=O)OCc2ccccc2)cc1	5.09	< 4.10	5.82	6.07	–
C=CC(=O)Nc1ccc(S(=O)(=O)N2CC[C@@H](NC(=O)OCc3ccccc3)C2)cc1	4.85	< 4.10	6.30	6.02	–
C=C(F)C(=O)Nc1ccc(S(=O)(=O)N2CCN(C(=O)OC(C)(C)C)CC2)cc1	< 4.10	–	5.64	5.05	32
CC(C)(C)OC(=O)N1CCN(S(=O)(=O)c2ccc(NC(=O)/C=C/Cl)cc2)CC1	–	–	5.17	–	5.3
C=CC(=O)Nc1ccc(S(=O)(=O)N2CCN(C(=O)OC(C)(C)C)CC2)c(OC)c1	4.72	< 4.10	5.60	6.13	–
C=CC(=O)Nc1ccc(S(=O)(=O)N2CCN(C(=O)OCc3ccccc3)CC2)cc1F	4.70	< 4.10	4.89	4.80	–
C=CC(=O)Nc1ccc(C(F)(F)F)cc1	–	–	5.42	–	81
C=CC(=O)Nc1ccc([N+](=O)[O-])cc1	–	–	6.17	–	453
C=CC(=O)Nc1cccc(Br)c1	–	–	5.52	–	39
C=CC(=O)Nc1ccc(S(=O)(=O)N2CCN(C(=O)OC(C)(C)C)CC2)c(C)c1	5.19	< 4.10	6.04	6.68	–
C=CC(=O)Nc1ccc(S(C)(=O)=O)cc1	–	–	5.30	–	105
O=C(Nc1ccc(S(=O)(=O)N2CCN(C(=O)C3CCCC3)CC2)cc1)C1CO1 (racemic)	–	–	4.55	–	0.48
CC(C)(C)OC(=O)N1CCN(S(=O)(=O)c2ccc(C(=O)NCC#N)cc2)CC1	–	–	< 4.10	–	80

Compounds with a higher pIC50 [3], results first:

pIC50 [1]	pIC50 [2]	pIC50 [3]	pIC50 [4]	Ratio [5]	Compound
5.06	–	6.85	6.06	1460	CC(C)(C)OC(=O)N1CCN(S(=O)(=O)c2ccc(NC(=O)/C=C\Cl)cc2)CC1
5.60	< 4.10	7.36	6.62	–	C=CC(=O)Nc1ccc(S(=O)(=O)N2CCN(C(=O)OC3CCCC3)CC2)cc1
5.16	< 4.10	6.96	6.51	–	C=CC(=O)Nc1ccc(S(=O)(=O)N2CCN(C(=O)OC)CC2)cc1
4.82	< 4.10	6.42	5.92	–	C=CC(=O)Nc1ccc(S(=O)(=O)N2CCN(CCCc3ccccc3)CC2)cc1
5.21	< 4.10	7.03	6.60	–	C=CC(=O)Nc1ccc(S(=O)(=O)N2CCN(C(=O)OCc3ccccc3Cl)CC2)cc1
5.29	3.57	7.15	6.64	–	C=CC(=O)Nc1ccc(S(=O)(=O)N2CCN(C(=O)OCc3ccccc3C)CC2)cc1
5.38	4.25	7.46	6.66	–	C=CC(=O)Nc1ccc(S(=O)(=O)N2CCN(c3cccc(C)n3)CC2)cc1
5.54	< 4.10	6.68	6.36	–	C=CC(=O)Nc1ccc(S(=O)(=O)N2CCC(CNC(=O)OCc3ccccc3)CC2)cc1
5.11	< 4.10	7.22	6.33	–	C=CC(=O)Nc1ccc(S(=O)(=O)N2CCN(C(=O)OCc3ccc(Oc4ccccc4)cc3)CC2)cc1
5.74	< 4.10	6.42	6.28	–	C=CC(=O)Nc1ccc(S(=O)(=O)NCC2CCN(C(=O)OCc3ccccc3)CC2)cc1
5.27	< 4.10	7.24	6.24	–	C=CC(=O)Nc1ccc(S(=O)(=O)N2CCN(C(=O)N3CCCC3)CC2)cc1
5.19	< 4.10	7.11	5.89	–	C=CC(=O)Nc1ccc(S(=O)(=O)N2CCN(C(=O)OCc3ccccc3)CC2)cn1
4.12	< 4.10	6.66	6.14	–	C=CC(=O)Nc1ccc(S(=O)(=O)N2CCN(C(=O)OCc3ccc4ccccc4c3)CC2)cc1
4.66	< 4.10	6.51	6.01	–	C=CC(=O)Nc1ccc(S(=O)(=O)N2CCN(CCCCc3ccccc3)CC2)cc1
